In ChEMBL document CHEMBL1152589, “Identification and characterization of novel sirtuin inhibitor scaffolds” (Bioorg Med Chem, 2009):
Activity calls are given as the source filed them. The calls are words filed in the database; no cut-off is given here.

Assays:
[1] = biological target: NAD-dependent protein deacetylase HST2 (Saccharomyces cerevisiae S288c) (UniProt P53686); test: Inhibition of yeast Hst2 assessed as residual activity at 500 uM by fluorimetric assay relative to control
[2] = biological target: NAD-dependent protein deacetylase HST2 (Saccharomyces cerevisiae S288c) (UniProt P53686); test: Inhibition of yeast Hst2 assessed as residual activity at 50 uM by fluorimetric assay relative to control
[3] = biological target: T1, NAD-dependent protein deacetylase HST2 (Saccharomyces cerevisiae S288c, UniProt P53686); test: Inhibition of yeast Hst2 by fluorimetric assay
[4] = biological target: T2, NAD-dependent protein deacetylase sirtuin-1 (Homo sapiens, UniProt Q96EB6); test: Inhibition of human full length SIRT1 expressed in DE3 cells by fluorimetric assay; assay type: cell-based
T2 sequence (Q96EB6 whole entry): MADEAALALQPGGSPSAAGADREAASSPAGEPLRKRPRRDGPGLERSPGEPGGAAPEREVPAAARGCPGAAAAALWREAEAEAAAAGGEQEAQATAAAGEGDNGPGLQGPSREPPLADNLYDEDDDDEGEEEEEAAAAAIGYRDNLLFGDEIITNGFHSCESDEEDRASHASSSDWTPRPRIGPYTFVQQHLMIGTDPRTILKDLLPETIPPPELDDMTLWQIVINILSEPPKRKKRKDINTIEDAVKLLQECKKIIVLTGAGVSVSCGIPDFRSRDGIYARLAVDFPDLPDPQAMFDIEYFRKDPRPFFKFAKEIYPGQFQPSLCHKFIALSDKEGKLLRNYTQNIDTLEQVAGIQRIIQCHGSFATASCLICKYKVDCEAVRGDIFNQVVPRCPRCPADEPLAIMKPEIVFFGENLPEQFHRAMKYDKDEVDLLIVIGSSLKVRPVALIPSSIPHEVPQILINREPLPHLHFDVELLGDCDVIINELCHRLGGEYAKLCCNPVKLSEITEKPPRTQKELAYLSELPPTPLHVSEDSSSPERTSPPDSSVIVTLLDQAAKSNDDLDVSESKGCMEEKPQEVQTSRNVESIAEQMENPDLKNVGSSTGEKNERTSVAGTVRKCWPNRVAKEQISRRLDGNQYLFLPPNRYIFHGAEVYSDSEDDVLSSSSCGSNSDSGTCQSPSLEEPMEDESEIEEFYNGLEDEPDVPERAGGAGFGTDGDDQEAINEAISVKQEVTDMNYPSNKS

[5] = biological target: T3, NAD-dependent protein deacetylase sirtuin-2 (Homo sapiens) (UniProt Q8IXJ6); test: Inhibition of human SIRT2 by fluorogenic assay; design: concentration or dose not given beside the values
T3 sequence (whole entry): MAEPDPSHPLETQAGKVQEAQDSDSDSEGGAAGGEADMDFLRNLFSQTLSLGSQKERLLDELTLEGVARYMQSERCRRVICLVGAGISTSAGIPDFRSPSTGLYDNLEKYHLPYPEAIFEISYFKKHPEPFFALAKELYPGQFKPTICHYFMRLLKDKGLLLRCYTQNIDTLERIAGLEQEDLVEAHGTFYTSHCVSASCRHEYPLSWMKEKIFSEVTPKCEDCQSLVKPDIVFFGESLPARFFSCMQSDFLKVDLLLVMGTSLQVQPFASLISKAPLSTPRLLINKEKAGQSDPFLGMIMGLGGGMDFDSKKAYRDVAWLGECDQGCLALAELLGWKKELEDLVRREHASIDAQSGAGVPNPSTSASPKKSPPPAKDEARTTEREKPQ
Summary of the method: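 Human SIRT2 isoform II construct with extra N-terminal residues, expressed in E. coli BL21-Gold (DE3) as a His6 fusion. Purified by Ni-NTA, with the tag removed by thrombin, then Q sepharose and Superdex-200 gel filtration. Assayed by fluorigenic deacetylation of Fluor de Lys-SIRT1 substrate.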

[6] = biological target: NAD-dependent histone deacetylase SIR2 (Saccharomyces cerevisiae S288c) (UniProt P06700); test: Inhibition of Sir2 in Saccharomyces cerevisiae inserted URA3 reporter gene assessed as reduction of […] resistance at 1 mM by telomere silencing assay
[7] = biological target: NAD-dependent histone deacetylase SIR2 (Saccharomyces cerevisiae S288c) (UniProt P06700); test: Inhibition of Sir2 in Saccharomyces cerevisiae inserted URA3 reporter gene assessed as reduction of […] resistance at 10 uM by telomere silencing assay
[8] = biological target: NAD-dependent histone deacetylase SIR2 (Saccharomyces cerevisiae S288c) (UniProt P06700); test: Inhibition of Sir2 in Saccharomyces cerevisiae inserted URA3 reporter gene assessed as reduction of […] resistance at 40 uM by telomere silencing assay
[9] = biological target: T1, NAD-dependent protein deacetylase HST2; test: Mixed inhibition of yeast Hst2 using Acetyl-lysine substrate

Sequence of NAD-dependent histone deacetylase SIR2 (Saccharomyces cerevisiae S288c) (P06700 whole entry): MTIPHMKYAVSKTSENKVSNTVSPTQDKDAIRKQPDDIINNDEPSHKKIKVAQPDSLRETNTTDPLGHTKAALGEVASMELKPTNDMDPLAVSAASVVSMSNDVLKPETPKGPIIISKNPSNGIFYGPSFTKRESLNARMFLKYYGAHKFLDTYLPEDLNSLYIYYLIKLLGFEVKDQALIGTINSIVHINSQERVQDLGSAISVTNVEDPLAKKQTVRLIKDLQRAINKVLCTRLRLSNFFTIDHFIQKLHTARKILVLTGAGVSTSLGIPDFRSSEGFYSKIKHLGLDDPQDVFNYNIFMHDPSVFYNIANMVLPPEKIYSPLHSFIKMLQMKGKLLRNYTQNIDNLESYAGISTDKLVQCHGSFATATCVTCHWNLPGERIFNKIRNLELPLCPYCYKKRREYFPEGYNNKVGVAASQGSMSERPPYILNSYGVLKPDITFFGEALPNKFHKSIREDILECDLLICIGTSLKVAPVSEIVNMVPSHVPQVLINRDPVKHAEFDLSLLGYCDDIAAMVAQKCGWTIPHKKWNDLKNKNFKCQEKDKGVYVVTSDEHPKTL
T1 sequence (P53686 whole entry): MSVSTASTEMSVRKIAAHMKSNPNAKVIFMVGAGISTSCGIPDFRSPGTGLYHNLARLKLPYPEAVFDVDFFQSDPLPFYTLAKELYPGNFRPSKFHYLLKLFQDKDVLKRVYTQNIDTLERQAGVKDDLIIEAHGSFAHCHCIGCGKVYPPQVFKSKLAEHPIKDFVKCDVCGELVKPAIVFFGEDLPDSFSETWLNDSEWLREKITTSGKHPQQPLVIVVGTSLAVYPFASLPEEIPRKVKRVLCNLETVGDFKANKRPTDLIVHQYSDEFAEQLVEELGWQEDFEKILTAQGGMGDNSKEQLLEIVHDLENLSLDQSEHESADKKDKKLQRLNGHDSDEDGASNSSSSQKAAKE
Sequence of NAD-dependent protein deacetylase HST2 (Saccharomyces cerevisiae S288c) (P53686 whole entry): as above

SMILES	Activity [1] [%]	Activity [2] [%]	also measured
Cc1cc(=O)oc2cc(OC(=O)COc3ccccc3)ccc12	45	91	
O=C(O)CCN1C(=O)c2cc(Cl)c(Cl)cc2C1=O			IC50 [3]: Not Active
COCC#CC1(C)c2cc(O)c(OC)cc2CCN1C (centres undefined)	100	100	
COCCCC1c2cc(O)c(OC)cc2CCN1C (centres undefined)	92	99	
Cc1ccc(OCCCC(=O)Oc2ccc3c(C)cc(=O)oc3c2)cc1	57	99	
Cc1ccc(OCCCC(=O)Oc2ccc3c(c2)CCC3)c(C)c1	49	93	
Oc1c(Cc2ccccc2Cl)ccc2cccnc12	100	100	
O=C(O)CCCN1C(=O)c2ccccc2C1=O			IC50 [3]: Not Active
Cc1ccc2[nH]c3c(c2c1)CCCCC3C(N)=O (centres undefined)			IC50 [4]: 0.64 µM; IC50 ([3]; read-out: IC50): 14.5 µM
Cn1cc(C2=C(c3cn(CCCSC(=N)N)c4ccccc34)C(=O)NC2=O)c2ccccc21 [BISINDOLYLMALEIMIDE IX]			IC50 ([3]; read-out: IC50): 20 µM
Cc1c(Cl)c(=O)oc2cc(OC(=O)CCCOc3ccc(Cl)cc3Cl)ccc12	68	90	
NC(=O)c1cccnc1			Activity [5]: 26%
O=C1CCc2c(ccc3ccccc23)O1 [SPLITOMICIN]			IC50 ([3]; read-out: IC50): > 600 µM
Nc1cccc(Cc2cccc(N)c2)c1	100	100	
Cc1cc(Cc2cc(C)c(O)c(C)c2)cc(C)c1O	43	89	
Nc1ccc2c(c1)C(=O)N(CCC(=O)O)C2			IC50 [3]: Not Active
Oc1ccc(Cc2ccccc2)cc1	88	100	
COC/C=C/C1c2cc(O)c(OC)cc2CCN1C (centres undefined)	94	97	
O=C(O)CCN1Cc2ccccc2C1=O			Activity [6]: Active; Activity [5]: 89%; IC50 ([3]; read-out: IC50): 19.9 µM
COc1ccc(OCCCC(=O)Oc2ccc3c(c2)CCC3)cc1	58	95	

SMILES	Activity [1] [%]	Activity [2] [%]	also measured
COCC#CC1c2cc(O)c(OC)cc2CCN1Cc1ccc(OC)cc1 (centres undefined)			IC50 ([3]; read-out: IC50): 260 µM
COCC#CC1c2cc(O)c(OC)cc2CCN1C (centres undefined)			Activity [5]: 92.1%
C#CC1c2cc(O)c(OC)cc2CCN1C (centres undefined)	86	100	
Cc1cc(Cl)c(O)c(Cc2c(O)c(Cl)cc(Cl)c2Cl)c1Cl			Activity [7]: Active; Activity [8]: Active; Ki [9]: 2.5 µM; Activity [5]: 18.5%; IC50 [4]: 34 µM; IC50 ([3]; read-out: IC50): 12.5 µM
CC(C)C(=O)CCN1C(=O)c2ccccc2C1=O			IC50 [3]: Not Active
C#C[C@@H]1c2cc(O)c(OC)cc2CCN1C	74	97	
NC(=O)C1CCCCc2c1[nH]c1ccc(Cl)cc21 (centres undefined)			IC50 ([3]; read-out: IC50): 1.3 µM
COc1cc2c(cc1O)CN(C)CC2	98	100	
OC(c1ccccc1)c1ccc(C(F)(F)F)cc1 (centres undefined)	81	100	
Cc1cccc(OCC(=O)Oc2ccc3c(C)cc(=O)oc3c2)c1	13	90	
Cc1ccc(OCCCC(=O)Oc2ccc3c(C)cc(=O)oc3c2)c(C)c1	51	90	
C[S+]([O-])CCC(C(=O)O)N1C(=O)c2ccccc2C1=O (centres undefined)			IC50 [3]: Not Active
Cc1c(Cl)c(=O)oc2cc(OC(=O)CCNC(=O)Oc3ccccc3)ccc12	74	100	
O=C(O)CCN1C(=O)c2ccc(-c3nc4ccccc4c(=O)o3)cc2C1=O			IC50 [3]: Not Active
CCc1ccc(OCCCC(=O)Oc2ccc3c(C)cc(=O)oc3c2)cc1	53	86	
CN(C)CCCCC(=O)Nc1ccc(NC(=S)NC(=O)c2ccc(C(C)(C)C)cc2)cc1			IC50 ([3]; read-out: IC50): > 100 µM
C#C[C@H]1c2cc(O)c(OC)cc2CCN1C	70	96	
O=C1c2ccccc2C(=O)N1CCBr			IC50 [3]: Not Active
COc1ccc(OCCCC(=O)Oc2ccc3c(C)cc(=O)oc3c2)cc1	35	93	
